What was measured:
[1] = system: CCRF-CEM; assay: Cytotoxicity against human CEM cells; type: cell-based
[2] = system: Human immunodeficiency virus 2; assay: Antiviral activity against HIV2 ROD infected in human CEM cells assessed as virus-induced giant cell formation after 4 days by microscopic analysis; type: functional, organism-based; details: Human immunodeficiency virus 2, ISOLATE ROD, CCRF-CEM, 96 h
Method in brief: (§1)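 CEM cells (∼3 × 10^5 cells/cm3) infected with 100 CCID50/mL of HIV-1(IIIB) or HIV-2(ROD), seeded into wells with compound dilutions. Giant cell formation examined microscopically after 4 days at 37 °C.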

[3] = system: Human immunodeficiency virus 1; assay: Antiviral activity against HIV1 3B infected in human CEM cells assessed as virus-induced giant cell formation after 4 days by microscopic analysis; type: functional, organism-based; details: Human immunodeficiency virus 1, 3B, CCRF-CEM, 96 h; method in brief: as §1
[4] = system: HeLa; assay: Cytostatic activity against human HeLa cells assessed as growth inhibition after 3 days by particle counting analysis; type: functional, cell-based; details: 72 h
Method in brief: (§2)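 Tumor cells seeded and exposed to a range of compound concentrations. Cell number counted with a particle counter after 2 days (L1210, L1210/TK) or 3 days (CEM, CEM/TK, HeLa, HeLa TK, Caco-2, Colo-320).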

[5] = system: CCRF-CEM; assay: Cytostatic activity against human CEM cells assessed as growth inhibition after 3 days by particle counting analysis; type: functional, cell-based; details: 72 h; method in brief: as §2
[6] = system: L1210; assay: Cytostatic activity against mouse L1210 cells assessed as growth inhibition after 2 days by particle counting analysis; type: functional, cell-based; details: L1210, 48 h; method in brief: as §2
[7] = Cytotoxicity against HEL cells; type: cell-based; details: human
[8] = system: Felid alphaherpesvirus 1; assay: Antiviral activity against Feline herpesvirus infected in cat CRFK cells assessed as inhibition of virus-induced cytopathicity; type: functional, organism-based; details: Felid alphaherpesvirus 1, CRFK
[9] = system: Human alphaherpesvirus 1; assay: Antiviral activity against acyclovir-resistant thymidine kinase-deficient Herpes simplex virus 1 KOS infected in HEL cells assessed as inhibition of virus-induced cytopathicity; type: functional, organism-based; details: Human alphaherpesvirus 1, KOS
[10] = system: Human alphaherpesvirus 2; assay: Antiviral activity against Herpes simplex virus 2 G infected in HEL cells assessed as inhibition of virus-induced cytopathicity; type: functional, organism-based; details: Human alphaherpesvirus 2, strain G
[11] = system: Human alphaherpesvirus 1; assay: Antiviral activity against Herpes simplex virus 1 KOS infected in HEL cells assessed as inhibition of virus-induced cytopathicity; type: functional, organism-based; details: Human alphaherpesvirus 1, KOS
[12] = system: HeLa; assay: Cytostatic activity against thymidine kinase-deficient human HeLa cells assessed as growth inhibition after 3 days by particle counting analysis; type: functional, cell-based; details: 72 h; method in brief: as §2
[13] = system: Huh-7; assay: Cytotoxicity against human HuH7 cells; type: cell-based
[14] = system: Hepatitis C virus; assay: Antiviral activity against Hepatitis C virus genotype 1b infected in human HuH7 cells assessed as inhibition of viral replication; type: functional, organism-based, Hepacivirus hominis; details: Huh-7, read-out: EC50
[15] = system: COLO 320; assay: Cytostatic activity against human COLO320 cells assessed as growth inhibition after 3 days by particle counting analysis; type: functional, cell-based; details: COLO 320, 72 h; method in brief: as §2
[16] = system: Caco-2; assay: Cytostatic activity against human Caco2 cells assessed as growth inhibition after 3 days by particle counting analysis; type: functional, cell-based; details: Caco-2, 72 h; method in brief: as §2
[17] = system: CCRF-CEM; assay: Cytostatic activity against thymidine kinase-deficient human CEM cells assessed as growth inhibition after 3 days by particle counting analysis; type: functional, cell-based; details: 72 h; method in brief: as §2
[18] = system: L1210; assay: Cytostatic activity against thymidine kinase-deficient mouse L1210 cells assessed as growth inhibition after 2 days by particle counting analysis; type: functional, cell-based; details: L1210, 48 h; method in brief: as §2

Structure (SMILES)	EC50 [2]	EC50 [3]	IC50 [4]	IC50 [5]	IC50 [6]	IC50 [12]	further results
Nc1ncnc2c1ncn2[C@H]1CC[C@@H](CO)O1	2.8 µM	7.2 µM	> 250 µM	> 250 µM	> 250 µM	–	CC50 [1]: > 250 µM
Cc1cn([C@H]2C[C@H](N=[N+]=[N-])[C@@H](COP(=O)(N[C@@H](C)C(=O)OCC(C)(C)C)N[C@@H](C)C(=O)OCC(C)(C)C)O2)c(=O)[nH]c1=O	0.013 µM	0.0083 µM	–	–	–	–	CC50 [1]: 75 µM
COC(=O)[C@H](C)NP(=O)(N[C@@H](C)C(=O)OC)OC[C@H]1O[C@@H](n2cnc(C(N)=O)c2N)[C@H](O)[C@@H]1O	–	–	> 250 µM	> 250 µM	≥ 250 µM	> 250 µM	MCC [7]: > 100 µM; EC50 [8]: > 100 µM; EC50 [9]: > 100 µM; EC50 [10]: > 100 µM; EC50 [11]: > 100 µM
CCOc1nc(N)nc2c1ncn2[C@@H]1O[C@H](COP(=O)(N[C@@H](C)C(=O)OCC(C)(C)C)N[C@@H](C)C(=O)OCC(C)(C)C)[C@@H](O)[C@@]1(C)F	–	–	–	–	–	–	CC50 ([13]; human, huh-7, read-out: CC50): 73 µM; EC50 [14]: 0.05 µM
Cc1cn([C@H]2C=C[C@@H](CO)O2)c(=O)[nH]c1=O [STAVUDINE]	0.58 µM	0.39 µM	> 250 µM	–	–	> 250 µM	IC50 [15]: 159 µM; IC50 [16]: > 250 µM; IC50 [17]: > 250 µM; IC50 [18]: ≥ 250 µM
C[C@H](NP(=O)(N[C@@H](C)C(=O)OCC(C)(C)C)OC[C@@]1(N=[N+]=[N-])O[C@@H](n2ccc(=O)[nH]c2=O)[C@H](O)[C@@H]1O)C(=O)OCC(C)(C)C	–	–	–	–	–	–	CC50 ([13]; human, huh-7, read-out: CC50): > 100 µM; EC50 [14]: 22 µM
Cc1cn([C@H]2C=C[C@@H](COP(=O)(N[C@@H](C)C(=O)OC3CCCCC3)N[C@@H](C)C(=O)OC3CCCCC3)O2)c(=O)[nH]c1=O	0.38 µM	0.15 µM	96 µM	73 µM	29 µM	36 µM	IC50 [16]: 135 µM; IC50 [17]: 54 µM; IC50 [18]: 25 µM
C[C@H](NP(=O)(N[C@@H](C)C(=O)OCc1ccccc1)OC[C@H]1O[C@@H](n2cnc(C(N)=O)c2N)[C@H](O)[C@@H]1O)C(=O)OCc1ccccc1	–	–	> 250 µM	> 250 µM	> 250 µM	> 250 µM	MCC [7]: > 100 µM; EC50 [8]: > 100 µM; EC50 [9]: > 100 µM; EC50 [10]: > 100 µM; EC50 [11]: > 100 µM
C[C@H](NP(=O)(N[C@@H](C)C(=O)OCC(C)(C)C)OC[C@@H]1C=C[C@H](n2cnc3c(NC4CC4)nc(N)nc32)C1)C(=O)OCC(C)(C)C	1.2 µM	1.5 µM	36 µM	27 µM	48 µM	–	–
C[C@H](NP(=O)(N[C@@H](C)C(=O)OCc1ccccc1)OC[C@@H]1C=C[C@H](n2cnc3c(NC4CC4)nc(N)nc32)C1)C(=O)OCc1ccccc1	1.1 µM	0.56 µM	23 µM	19 µM	54 µM	–	–
CCCCCc1ccc(-c2cc3cn([C@H]4C[C@H](O)[C@@H](CO)O4)c(=O)nc3o2)cc1 [CF1743]	–	–	–	–	–	–	MCC [7]: ≥ 20 µM
C[C@H](NP(=O)(N[C@@H](C)C(=O)OCc1ccccc1)OC[C@H]1O[C@@H](n2cnc(C(N)=O)n2)[C@H](O)[C@@H]1O)C(=O)OCc1ccccc1	–	–	–	–	–	–	CC50 ([13]; Homo sapiens, Huh-7, read-out: EC50 (the source's name)): > 100 µM; EC50 [14]: > 100 µM
CCCCCc1ccc(-c2cc3cn([C@H]4C[C@H](O)[C@@H](COP(=O)(N[C@@H](C)C(=O)OCc5ccccc5)N[C@@H](C)C(=O)OCc5ccccc5)O4)c(=O)nc3o2)cc1	–	–	–	–	–	–	MCC [7]: > 100 µM; EC50 [8]: > 100 µM; EC50 [9]: > 100 µM; EC50 [10]: > 100 µM; EC50 [11]: > 100 µM
Cc1cn([C@H]2C=C[C@@H](COP(=O)(N[C@@H](C)C(=O)OCc3ccccc3)N[C@@H](C)C(=O)OCc3ccccc3)O2)c(=O)[nH]c1=O	0.096 µM	0.14 µM	116 µM	92 µM	8.9 µM	29 µM	IC50 [15]: 133 µM; IC50 [16]: 241 µM; IC50 [17]: 46 µM; IC50 [18]: 7.4 µM
C[C@H](NP(=O)(N[C@@H](C)C(=O)OCC(C)(C)C)OC[C@@]1(N=[N+]=[N-])O[C@@H](n2ccc(N)nc2=O)[C@H](O)[C@@H]1O)C(=O)OCC(C)(C)C	–	–	–	–	–	–	CC50 ([13]; human, huh-7, read-out: CC50): 72 µM; EC50 [14]: > 40 µM
